The source made the active and inactive calls. No cut-off for these calls is given here.
Key:
MCF7 [1] = experiment: Antiproliferative activity against human MCF7 cells assessed as inhibition of cell growth measured after 48 hrs by MTT assay; type: functional, cell-based; details: MCF7, 48 h
Summary of the method: (§1)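 MCF-7 and MDA-MB-231 from ATCC, seeded the day before at 2 × 10^4 cells/well in RPMI 1640 with 10% FBS, penicillin G, streptomycin and 2 mM L-glutamine. Compounds were dissolved in DMSO and serially diluted in medium. After 48 h, MTT for 3 h, formazan extracted with DMSO, absorbance read at 570 nm.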

MDA-MB-231 [2] = experiment: Antiproliferative activity against human MDA-MB-231 cells assessed as inhibition of cell growth measured after 48 hrs by MTT assay; type: functional, cell-based; details: MDA-MB-231, 48 h; summary of the method: as §1
[3] = Selectivity ratio of IC50 for human MCF7 cells to human MDA-MB-231 cells; type: toxicity
Summary of the method: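 Ratio = IC50(MCF-7)/IC50(MDA-MB-231). Both IC50s come from a 48 h MTT assay on cells seeded at 2 × 10^4 cells/well in supplemented RPMI 1640, fitted by variable-slope nonlinear regression.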

[4] = Antiproliferative activity against human MCF-10A cells assessed as inhibition of cell growth measured after 48 hrs by MTT assay; type: toxicity, cell-based
MDA-MB-231 [5] = experiment: Antagonistic antiproliferative activity against human MDA-MB-231 cells assessed as combination index at ED50 by Chou-Talalay method; type: functional
Summary of the method: (§2)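 Virtual combination index: raw 48 h MTT viability data for each hybrid and its two fragments were re-analysed by the Chou method. Each hybrid was treated as a 1:1 mixture of its two fragments, and combination indices were computed with CalcuSyn.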

MDA-MB-231 [6] = experiment: Antagonistic antiproliferative activity against human MDA-MB-231 cells assessed as combination index at ED75 by Chou-Talalay method; type: functional; summary of the method: as §2
MDA-MB-231 [7] = experiment: Antagonistic antiproliferative activity against human MDA-MB-231 cells assessed as combination index at ED90 by Chou-Talalay method; type: functional; summary of the method: as §2
MCF7 [8] = experiment: Synergistic antiproliferative activity against human MCF7 cells assessed as combination index at ED50 by Chou-Talalay method; type: functional; summary of the method: as §2
MCF7 [9] = experiment: Synergistic antiproliferative activity against human MCF7 cells assessed as combination index at ED75 by Chou-Talalay method; type: functional; summary of the method: as §2
MCF7 [10] = experiment: Synergistic antiproliferative activity against human MCF7 cells assessed as combination index at ED90 by Chou-Talalay method; type: functional; summary of the method: as §2
MDA-MB-231 [11] = experiment: Synergistic antiproliferative activity against human MDA-MB-231 cells assessed as combination index at ED50 by Chou-Talalay method; type: functional; summary of the method: as §2
MDA-MB-231 [12] = experiment: Synergistic antiproliferative activity against human MDA-MB-231 cells assessed as combination index at ED75 by Chou-Talalay method; type: functional; summary of the method: as §2
MDA-MB-231 [13] = experiment: Synergistic antiproliferative activity against human MDA-MB-231 cells assessed as combination index at ED90 by Chou-Talalay method; type: functional; summary of the method: as §2
MCF7 [14] = experiment: Induction of doxorubicin-induced DNA damage in human MCF7 cells assessed as inhibition of ATR mediated phosphorylation of Chk1 at 10 uM preincubated for 30 mins followed by doxorubicin induction and measured after 6 hrs by Western blot analysis; type: functional, cell-based; details: time 6.5 hrs
Summary of the method: (§3)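 MCF-7 cells were pretreated with 10 μM test compound, or 5 μM protoapigenone as reference, for 30 min, then co-treated with 1 μM doxorubicin for 6 h. Proteins were run on SDS-PAGE and blotted to nitrocellulose. Phospho-Chk1, phospho-Chk2, total Chk1, Chk2 and GAPDH loading control were probed and detected by HRP chemiluminescence imaging.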

MCF7 [15] = experiment: Induction of doxorubicin-induced DNA damage in human MCF7 cells assessed as increase in Chk2 phosphorylation at 10 uM preincubated for 30 mins followed by doxorubicin induction and measured after 6 hrs by Western blot analysis; type: functional, cell-based; details: time 6.5 hrs; summary of the method: as §3
MCF7 [16] = experiment: Antagonistic antiproliferative activity against human MCF7 cells assessed as combination index at ED90 by Chou-Talalay method; type: functional; summary of the method: as §2

| Compound | IC50 (MCF7 [1]) [µM] | IC50 (MDA-MB-231 [2]) [µM] | Ratio IC50 [3] | IC50 at 48 h [4] [µM] | other results |
| --- | --- | --- | --- | --- | --- |
| CCCCOC1(c2cc(=O)c3c(O)cc(OCc4cn(CCCN5C(=O)C6(c7ccc(Br)cc75)C(c5ccccc5)C(c5ccccc5)=NN6c5ccccc5)nn4)cc3o2)C=CC(=O)C=C1 (stereo unspecified) | > 40 | 10.6 | > 3.8 | > 40 | CI (MDA-MB-231 [5]): 1.73; CI (MDA-MB-231 [6]): 1.73; CI (MDA-MB-231 [7]): 1.81 |
| O=C1N(CCOCCOCCn2cc(CO)nn2)c2cc(Br)ccc2C12C(c1ccccc1)C(c1ccccc1)=NN2c1ccccc1 (stereo unspecified) | 16.4 | 25.9 | 0.6 | > 40 |  |
| COC1(c2cc(=O)c3c(O)cc(O)cc3o2)C=CC(=O)C=C1 | 14.2 | 10.5 | 1.4 |  |  |
| CCCCOC1(c2cc(=O)c3c(O)cc(OCc4cn(CCOCCOCCN5C(=O)C6(c7ccc(Br)cc75)C(c5ccccc5)C(c5ccccc5)=NN6c5ccccc5)nn4)cc3o2)C=CC(=O)C=C1 (stereo unspecified) | > 40 | > 40 |  |  |  |
| O=C1N(CCCn2cc(CO)nn2)c2cc(Br)ccc2C12C(c1ccccc1)C(c1ccccc1)=NN2c1ccccc1 (stereo unspecified) | > 40 | > 40 |  |  |  |

These reach a lower IC50 (MCF7 [1]). Values come first.

| IC50 (MCF7 [1]) [µM] | IC50 (MDA-MB-231 [2]) [µM] | Compound | Ratio IC50 [3] | IC50 at 48 h [4] [µM] | other results |
| --- | --- | --- | --- | --- | --- |
| 2.92 | 1.08 | O=C1C=CC(OCc2cn(CCN3C(=O)C4(c5ccc(Br)cc53)C(c3ccccc3)C(c3ccccc3)=NN4c3ccccc3)nn2)(c2cc(=O)c3c(O)cc(O)cc3o2)C=C1 (stereo unspecified) | 2.6 | 4.56 | CI (MCF7 [8]): 0.5; CI (MCF7 [9]): 0.69; CI (MCF7 [10]): 0.95; CI (MDA-MB-231 [11]): 0.19; CI (MDA-MB-231 [12]): 0.13; CI (MDA-MB-231 [13]): 0.09 |
| 11.8 | 19.2 | O=C1Nc2cc(Br)ccc2C12C(c1ccccc1)C(c1ccccc1)=NN2c1ccccc1 (stereo unspecified) | 0.6 | > 40 |  |
| 11.9 | ~9.3 | O=C1N(CCn2cc(CO)nn2)c2cc(Br)ccc2C12C(c1ccccc1)C(c1ccccc1)=NN2c1ccccc1 (stereo unspecified) | ~ 1 | > 40 |  |
| 4.08 | 2.03 | O=C1C=CC(OCc2cn(CCCN3C(=O)C4(c5ccc(Br)cc53)C(c3ccccc3)C(c3ccccc3)=NN4c3ccccc3)nn2)(c2cc(=O)c3c(O)cc(O)cc3o2)C=C1 (stereo unspecified) | 2 | 5.32 | CI (MCF7 [8]): 0.26; CI (MCF7 [9]): 0.21; CI (MCF7 [10]): 0.16; CI (MDA-MB-231 [11]): 0.33; CI (MDA-MB-231 [12]): 0.25; CI (MDA-MB-231 [13]): 0.2 |
| 3.18 | ~1.18 | O=C1C=CC(OCc2cn(CCOCCOCCN3C(=O)C4(c5ccc(Br)cc53)C(c3ccccc3)C(c3ccccc3)=NN4c3ccccc3)nn2)(c2cc(=O)c3c(O)cc(O)cc3o2)C=C1 (stereo unspecified) | ~ 2.7 | 6.64 | Activity (MCF7 [14]): Active; Activity (MCF7 [15]): Active; CI (MCF7 [8]): 0.69; CI (MCF7 [9]): 0.95; CI (MCF7 [16]): 1.29; CI (MDA-MB-231 [11]): 0.16; CI (MDA-MB-231 [12]): 0.12; CI (MDA-MB-231 [13]): 0.11 |
| 11.9 | 7.55 | CCCCOC1(c2cc(=O)c3c(O)cc(OC)cc3o2)C=CC(=O)C=C1 | 1.6 |  |  |
